Data from ChEMBL document CHEMBL1125449, “Substitution on the Phe3 aromatic ring in cyclic delta opioid receptor-selective dermorphin/deltorphin tetrapeptide analogues: electronic and lipophilic requirements for receptor affinity” (J Med Chem, 1992).
Positions of bridges follow the written chain, without caps; N, C: chain ends. Non-standard residues stand in square brackets, D forms with d. Residues, ends and D or L forms follow the SMILES beside them. Phe(4-NO2) = N[C@@H](Cc1ccc([N+](=O)[O-])cc1)C(=O)O; Phe(4-tBu) = CC(C)(C)c1ccc(C[C@H](N)C(=O)O)cc1; Phe(4-Cl) = N[C@@H](Cc1ccc(Cl)cc1)C(=O)O; Phe(3-F) = N[C@@H](Cc1cccc(F)c1)C(=O)O; Phe(4-F) = N[C@@H](Cc1ccc(F)cc1)C(=O)O; Phe(4-Me) = Cc1ccc(C[C@H](N)C(=O)O)cc1; Phe(2-F) = N[C@@H](Cc1ccccc1F)C(=O)O; mTyr = N[C@@H](Cc1cccc(O)c1)C(=O)O; Pen = CC(C)(S)[C@H](N)C(=O)O

Legend:
[1] = molecular target: Mu-type opioid receptor (Cavia porcellus) (UniProt P97266); assay: Ratio of binding affinity towards opioid receptor mu to opioid receptor delta
[2] = molecular target: T1, Kappa-type opioid receptor (Cavia porcellus, UniProt P41144); assay: Compound was tested for the inhibition of [3H]- (U69,593) binding to opioid receptor kappa in guinea pig brain homogenates; assay type: tissue-based
How it was run: (§1)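 Guinea pig brain membranes (washed, preincubated 37 °C 30 min to remove endogenous opioids) in 50 mM Tris pH 7.4. Test compound preincubated with membranes 15 min at 25 °C, then 0.9 nM [3H]U69,593 added and incubated 90 min at 25 °C. Nonspecific binding defined with 10 μM U69,593. Filtration, scintillation counting. 12 concentrations, triplicate. IC50 by regression; Ki from saturation-derived KD.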

Mu-type opioid receptor [3] = molecular target: T2, Mu-type opioid receptor (Cavia porcellus, UniProt P97266); assay: Compound was tested for the inhibition of [3H]- [D-Ala2, N-MePhe4, Gly5-ol]-enkephalin (DAMGO) binding to opioid receptor mu in guinea pig brain homogenates; assay type: tissue-based
How it was run: as §1, with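 “0.6” for “0.9”, “[3H]DAMGO” for “[3H]U69,593”, “75” for “90”, “5” for “10”, “DAMGO.” for “U69,593.”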

[4] = molecular target: T1, Kappa-type opioid receptor; assay: Compound was tested for the inhibition of [3H]- (U69,593) binding to Opioid receptor kappa 1 in guinea pig brain homogenates; assay type: tissue-based
[5] = molecular target: Opioid receptors; mu & delta (Homo sapiens) (UniProt P41143+P35372); assay: Ratio of binding affinity towards mu receptor to delta receptor.; assay type: protein assay
Mu-type opioid receptor [6] = molecular target: T2, Mu-type opioid receptor; assay: Compound was tested for the inhibition of [3H]- [D-Ala2, N-MePhe4, Gly5-ol]-enkephalin (DAMGO) binding to Opioid receptor mu 1 in guinea pig brain homogenates; assay type: tissue-based

Mu-type opioid receptor (Cavia porcellus), sequence (P97266 whole entry): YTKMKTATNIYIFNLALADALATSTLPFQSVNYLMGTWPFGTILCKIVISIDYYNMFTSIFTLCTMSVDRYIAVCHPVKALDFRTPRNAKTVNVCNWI
T2 sequence (P97266 whole entry): as above
Opioid receptors; mu & delta (Homo sapiens), sequence (P35372 whole entry, looked up): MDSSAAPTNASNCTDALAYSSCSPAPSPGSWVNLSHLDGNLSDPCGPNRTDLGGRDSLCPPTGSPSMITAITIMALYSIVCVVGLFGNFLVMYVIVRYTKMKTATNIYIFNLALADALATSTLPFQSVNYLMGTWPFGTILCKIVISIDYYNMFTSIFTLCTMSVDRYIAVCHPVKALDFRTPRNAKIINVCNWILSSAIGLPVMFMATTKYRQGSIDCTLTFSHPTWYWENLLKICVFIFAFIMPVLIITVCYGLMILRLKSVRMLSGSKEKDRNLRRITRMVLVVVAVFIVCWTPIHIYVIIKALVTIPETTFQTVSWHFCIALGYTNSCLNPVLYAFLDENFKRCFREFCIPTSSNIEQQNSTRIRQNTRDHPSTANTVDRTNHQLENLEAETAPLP
Opioid receptors; mu & delta (Homo sapiens), sequence (P41143 whole entry, looked up): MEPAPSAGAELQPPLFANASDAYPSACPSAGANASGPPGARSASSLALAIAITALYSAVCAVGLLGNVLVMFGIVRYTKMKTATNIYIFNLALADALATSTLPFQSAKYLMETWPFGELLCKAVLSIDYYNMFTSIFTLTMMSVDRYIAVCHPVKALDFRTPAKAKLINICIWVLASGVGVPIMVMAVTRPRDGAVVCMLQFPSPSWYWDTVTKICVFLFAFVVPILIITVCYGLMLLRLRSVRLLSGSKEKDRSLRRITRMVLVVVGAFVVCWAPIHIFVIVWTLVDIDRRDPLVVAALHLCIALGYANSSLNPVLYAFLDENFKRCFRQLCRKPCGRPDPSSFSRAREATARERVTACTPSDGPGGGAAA
T1 sequence (P41144 whole entry): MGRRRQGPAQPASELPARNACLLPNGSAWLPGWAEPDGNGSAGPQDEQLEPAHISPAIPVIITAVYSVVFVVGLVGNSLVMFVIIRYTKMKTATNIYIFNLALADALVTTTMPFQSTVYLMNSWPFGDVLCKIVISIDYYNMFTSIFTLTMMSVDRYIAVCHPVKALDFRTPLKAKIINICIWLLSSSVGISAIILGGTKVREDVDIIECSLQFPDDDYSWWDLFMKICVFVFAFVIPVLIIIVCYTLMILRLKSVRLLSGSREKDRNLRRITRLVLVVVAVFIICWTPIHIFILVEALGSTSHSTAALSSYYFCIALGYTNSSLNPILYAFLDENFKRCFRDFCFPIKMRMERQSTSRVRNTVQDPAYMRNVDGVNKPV

**Q.** Cc1ccc(C[C@@H]2NC(=O)[C@@H](NC(=O)[C@@H](N)Cc3ccc(O)cc3)CSSC(C)(C)[C@@H](C(=O)O)NC2=O)cc1 (H-YC[Phe(4-Me)][Pen]-OH; disulfide 2-4) was tested. Which Ratio [1] did it give?
**A.** The Ratio was 325.

**Q.** What about the Ki [2] of the same compound?
**A.** Its Ki is over 10 µM.

**Q.** What about the Ki (Mu-type opioid receptor [3]) of the same compound?
**A.** The Ki was 1.75 µM.

**Q.** CC1(C)SSC[C@H](NC(=O)[C@@H](N)Cc2ccc(O)cc2)C(=O)N[C@@H](Cc2cccc(O)c2)C(=O)N[C@@H]1C(=O)O (H-YC[mTyr][Pen]-OH; disulfide 2-4) was tested. Which Ratio [1] did it give?
**A.** Its Ratio is 76.6.

**Q.** And the Ki [2]?
**A.** Its Ki is over 10 µM.

**Q.** And the Ki (Mu-type opioid receptor [3])?
**A.** The Ki was 0.712 µM.

**Q.** And the Ki [4]?
**A.** Its Ki is over 10 µM.

**Q.** What about the Ratio [5] of the same compound?
**A.** The Ratio was 22.3.

**Q.** And the Ki (Mu-type opioid receptor [6])?
**A.** The Ki was 3.4 µM.

**Q.** CC1(C)SSC[C@H](NC(=O)[C@@H](N)Cc2ccc(O)cc2)C(=O)N[C@@H](Cc2ccccc2F)C(=O)N[C@@H]1C(=O)O (H-YC[Phe(2-F)][Pen]-OH; disulfide 2-4) was tested. Which Ratio [1] did it give?
**A.** Its Ratio is 28.1.

**Q.** And the Ki [2]?
**A.** The Ki was over 10 µM.

**Q.** And the Ki (Mu-type opioid receptor [3])?
**A.** Its Ki is 0.0919 µM.

**Q.** CC1(C)SSC[C@H](NC(=O)[C@@H](N)Cc2ccc(O)cc2)C(=O)N[C@@H](Cc2ccc(F)cc2)C(=O)N[C@@H]1C(=O)O (H-YC[Phe(4-F)][Pen]-OH; disulfide 2-4) was tested. Which Ki [4] did it give?
**A.** Its Ki is over 10 µM.

**Q.** What about the Ratio [5] of the same compound?
**A.** The Ratio was 146.

**Q.** What about the Ki (Mu-type opioid receptor [6]) of the same compound?
**A.** Its Ki is 0.161 µM.

**Q.** How did the Ki [4] turn out when CC1(C)SSC[C@H](NC(=O)[C@@H](N)Cc2ccc(O)cc2)C(=O)N[C@@H](Cc2ccc([N+](=O)[O-])cc2)C(=O)N[C@@H]1C(=O)O (H-YC[Phe(4-NO2)][Pen]-OH; disulfide 2-4) was run?
**A.** The Ki was over 10 µM.

**Q.** What about the Ratio [5] of the same compound?
**A.** The Ratio was 82.5.

**Q.** What about the Ki (Mu-type opioid receptor [6]) of the same compound?
**A.** The Ki was 0.137 µM.

**Q.** How did the Ratio [1] turn out when CC(C)(C)c1ccc(C[C@@H]2NC(=O)[C@@H](NC(=O)[C@@H](N)Cc3ccc(O)cc3)CSSC(C)(C)[C@@H](C(=O)O)NC2=O)cc1 (H-YC[Phe(4-tBu)][Pen]-OH; disulfide 2-4) was run?
**A.** Its Ratio is 270.

**Q.** What about the Ki [2] of the same compound?
**A.** The Ki was over 10 µM.

**Q.** And the Ki (Mu-type opioid receptor [3])?
**A.** The Ki was 10 µM.

**Q.** And the Ki [4]?
**A.** The Ki was over 10 µM.

**Q.** And the Ratio [5]?
**A.** The Ratio was 15.

**Q.** What about the Ki (Mu-type opioid receptor [6]) of the same compound?
**A.** Its Ki is 10 µM.

**Q.** Which results are given for CC1(C)SSC[C@H](NC(=O)[C@@H](N)Cc2ccc(O)cc2)C(=O)N[C@@H](Cc2cccc(F)c2)C(=O)N[C@@H]1C(=O)O (H-YC[Phe(3-F)][Pen]-OH; disulfide 2-4)?
**A.** Ratio [1]: 19.2; Ki [2]: > 10 µM; Ki (Mu-type opioid receptor [3]): 0.0555 µM

**Q.** For CC1(C)SSC[C@H](NC(=O)[C@@H](N)Cc2ccc(O)cc2)C(=O)N[C@@H](Cc2ccc(O)cc2)C(=O)N[C@@H]1C(=O)O (H-YCY[Pen]-OH; disulfide 2-4), which Ki [4] is on record?
**A.** The Ki was over 10 µM.

**Q.** What about the Ratio [5] of the same compound?
**A.** Its Ratio is 135.

**Q.** And the Ki (Mu-type opioid receptor [6])?
**A.** The Ki was 3.45 µM.

**Q.** Which results are given for CC1(C)SSC[C@H](NC(=O)[C@@H](N)Cc2ccc(O)cc2)C(=O)N[C@@H](Cc2ccc(Cl)cc2)C(=O)N[C@@H]1C(=O)O (H-YC[Phe(4-Cl)][Pen]-OH; disulfide 2-4)?
**A.** Ratio [1]: 334; Ki [2]: 10 µM; Ki (Mu-type opioid receptor [3]): 0.327 µM
